tested on: Enterococcus faecium; experiment: Antimicrobial activity against Enterococcus faecium 10-5 after 18-24 hrs by two-fold serial dilution method; format: functional
Method in brief: (§1)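 Agar-medium twofold serial dilution against Gram-positive and Gram-negative strains; MIC taken as the lowest compound concentration giving complete inhibition of bacterial growth after incubation at 35 °C for 18-24 h.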

SMILES	MIC [µg/mL]
CS(=O)(=O)O.NCC1CN(c2nc3c(cc2F)c(=O)c(C(=O)O)cn3C2CC2)C/C1=N\OCc1ccc(OCc2ccccc2)cc1 (racemic)	32

tested on: Staphylococcus epidermidis; experiment: Antimicrobial activity against extended spectrum beta-lactamases-producing methicillin-sensitive Staphylococcus epidermidis 10-11 after 18-24 hrs by two-fold serial dilution method; format: functional; method in brief: as §1

SMILES	MIC [µg/mL]
CS(=O)(=O)O.NCC1CN(c2nc3c(cc2F)c(=O)c(C(=O)O)cn3C2CC2)C/C1=N\OCc1ccc(OCc2ccccc2)cc1 (racemic)	1

tested on: Enterococcus faecalis; experiment: Antimicrobial activity against Enterococcus faecalis 10-7 after 18-24 hrs by two-fold serial dilution method; format: functional; method in brief: as §1

SMILES	MIC [µg/mL]
CS(=O)(=O)O.NCC1CN(c2nc3c(cc2F)c(=O)c(C(=O)O)cn3C2CC2)C/C1=N\OCc1ccc(OCc2ccccc2)cc1 (racemic)	16

tested on: Escherichia coli; experiment: Antimicrobial activity against extended spectrum beta-lactamases-producing Escherichia coli 10-3 after 18-24 hrs by two-fold serial dilution method; format: functional; method in brief: as §1

SMILES	MIC [µg/mL]
CS(=O)(=O)O.NCC1CN(c2nc3c(cc2F)c(=O)c(C(=O)O)cn3C2CC2)C/C1=N\OCc1ccc(OCc2ccccc2)cc1 (racemic)	> 128

tested on: Klebsiella pneumoniae; experiment: Antimicrobial activity against Klebsiella pneumoniae 10-3 after 18-24 hrs by two-fold serial dilution method; format: functional; method in brief: as §1

SMILES	MIC [µg/mL]
CS(=O)(=O)O.NCC1CN(c2nc3c(cc2F)c(=O)c(C(=O)O)cn3C2CC2)C/C1=N\OCc1ccc(OCc2ccccc2)cc1 (racemic)	2

tested on: Klebsiella pneumoniae; experiment: Antimicrobial activity against extended spectrum beta-lactamases-producing Klebsiella pneumoniae 10-1 after 18-24 hrs by two-fold serial dilution method; format: functional; method in brief: as §1

SMILES	MIC [µg/mL]
CS(=O)(=O)O.NCC1CN(c2nc3c(cc2F)c(=O)c(C(=O)O)cn3C2CC2)C/C1=N\OCc1ccc(OCc2ccccc2)cc1 (racemic)	> 128

tested on: Streptococcus pneumoniae; experiment: Antimicrobial activity against extended spectrum beta-lactamases-producing Streptococcus pneumoniae 10-4 after 18-24 hrs by two-fold serial dilution method; format: functional; method in brief: as §1

SMILES	MIC [µg/mL]
CS(=O)(=O)O.NCC1CN(c2nc3c(cc2F)c(=O)c(C(=O)O)cn3C2CC2)C/C1=N\OCc1ccc(OCc2ccccc2)cc1 (racemic)	8

tested on: Escherichia coli; experiment: Antimicrobial activity against Escherichia coli 10-1 after 18-24 hrs by two-fold serial dilution method; format: functional; method in brief: as §1

SMILES	MIC [µg/mL]
CS(=O)(=O)O.NCC1CN(c2nc3c(cc2F)c(=O)c(C(=O)O)cn3C2CC2)C/C1=N\OCc1ccc(OCc2ccccc2)cc1 (racemic)	0.03

tested on: Staphylococcus aureus; experiment: Antimicrobial activity against Staphylococcus aureus ATCC […] after 18-24 hrs by two-fold serial dilution method; format: functional; method in brief: as §1

SMILES	MIC [µg/mL]
CS(=O)(=O)O.NCC1CN(c2nc3c(cc2F)c(=O)c(C(=O)O)cn3C2CC2)C/C1=N\OCc1ccc(OCc2ccccc2)cc1 (racemic)	2

tested on: Staphylococcus epidermidis; experiment: Antimicrobial activity against extended spectrum beta-lactamases-producing methicillin-resistant Staphylococcus epidermidis 10-10 after 18-24 hrs by two-fold serial dilution method; format: functional
Method in brief: (§2)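 Agar twofold serial dilution MIC against clinical isolates. MIC was taken as the lowest concentration giving complete inhibition of bacterial growth after incubation at 35 °C for 18-24 h.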

SMILES	MIC [µg/mL]
CS(=O)(=O)O.NCC1CN(c2nc3c(cc2F)c(=O)c(C(=O)O)cn3C2CC2)C/C1=N\OCc1ccc(OCc2ccccc2)cc1 (racemic)	4

tested on: Staphylococcus aureus; experiment: Antimicrobial activity against extended spectrum beta-lactamases-producing methicillin-sensitive Staphylococcus aureus 10-14 after 18-24 hrs by two-fold serial dilution method; format: functional; method in brief: as §1

SMILES	MIC [µg/mL]
CS(=O)(=O)O.NCC1CN(c2nc3c(cc2F)c(=O)c(C(=O)O)cn3C2CC2)C/C1=N\OCc1ccc(OCc2ccccc2)cc1 (racemic)	1

tested on: Pseudomonas aeruginosa; experiment: Antimicrobial activity against Pseudomonas aeruginosa 10-12 after 18-24 hrs by two-fold serial dilution method; format: functional; method in brief: as §1

SMILES	MIC [µg/mL]
CS(=O)(=O)O.NCC1CN(c2nc3c(cc2F)c(=O)c(C(=O)O)cn3C2CC2)C/C1=N\OCc1ccc(OCc2ccccc2)cc1 (racemic)	16

tested on: Escherichia coli; experiment: Antimicrobial activity against Escherichia coli ATCC 25922 after 18-24 hrs by two-fold serial dilution method; format: functional; method in brief: as §1

SMILES	MIC [µg/mL]
CS(=O)(=O)O.NCC1CN(c2nc3c(cc2F)c(=O)c(C(=O)O)cn3C2CC2)C/C1=N\OCc1ccc(OCc2ccccc2)cc1 (racemic)	4

tested on: Escherichia coli; experiment: Antimicrobial activity against extended spectrum beta-lactamases-producing Escherichia coli 10-4 after 18-24 hrs by two-fold serial dilution method; format: functional; method in brief: as §1

SMILES	MIC [µg/mL]
CS(=O)(=O)O.NCC1CN(c2nc3c(cc2F)c(=O)c(C(=O)O)cn3C2CC2)C/C1=N\OCc1ccc(OCc2ccccc2)cc1 (racemic)	0.06

tested on: Pseudomonas aeruginosa; experiment: Antimicrobial activity against extended spectrum beta-lactamases-producing Pseudomonas aeruginosa 10-15 after 18-24 hrs by two-fold serial dilution method; format: functional; method in brief: as §1

SMILES	MIC [µg/mL]
CS(=O)(=O)O.NCC1CN(c2nc3c(cc2F)c(=O)c(C(=O)O)cn3C2CC2)C/C1=N\OCc1ccc(OCc2ccccc2)cc1 (racemic)	8

tested on: Pseudomonas aeruginosa; experiment: Antimicrobial activity against extended spectrum beta-lactamases-producing Pseudomonas aeruginosa 10-5 after 18-24 hrs by two-fold serial dilution method; format: functional; method in brief: as §1

SMILES	MIC [µg/mL]
CS(=O)(=O)O.NCC1CN(c2nc3c(cc2F)c(=O)c(C(=O)O)cn3C2CC2)C/C1=N\OCc1ccc(OCc2ccccc2)cc1 (racemic)	16

tested on: Staphylococcus aureus; experiment: Antimicrobial activity against extended spectrum beta-lactamases-producing methicillin-sensitive Staphylococcus aureus 10-13 after 18-24 hrs by two-fold serial dilution method; format: functional; method in brief: as §1

SMILES	MIC [µg/mL]
CS(=O)(=O)O.NCC1CN(c2nc3c(cc2F)c(=O)c(C(=O)O)cn3C2CC2)C/C1=N\OCc1ccc(OCc2ccccc2)cc1 (racemic)	1

tested on: Staphylococcus epidermidis; experiment: Antimicrobial activity against extended spectrum beta-lactamases-producing methicillin-resistant Staphylococcus epidermidis 10-13 after 18-24 hrs by two-fold serial dilution method; format: functional; method in brief: as §2

SMILES	MIC [µg/mL]
CS(=O)(=O)O.NCC1CN(c2nc3c(cc2F)c(=O)c(C(=O)O)cn3C2CC2)C/C1=N\OCc1ccc(OCc2ccccc2)cc1 (racemic)	4

tested on: Klebsiella pneumoniae; experiment: Antimicrobial activity against Klebsiella pneumoniae 10-2 after 18-24 hrs by two-fold serial dilution method; format: functional; method in brief: as §1

SMILES	MIC [µg/mL]
CS(=O)(=O)O.NCC1CN(c2nc3c(cc2F)c(=O)c(C(=O)O)cn3C2CC2)C/C1=N\OCc1ccc(OCc2ccccc2)cc1 (racemic)	16

tested on: Enterococcus faecalis; experiment: Antimicrobial activity against Enterococcus faecalis 10-6 after 18-24 hrs by two-fold serial dilution method; format: functional; method in brief: as §1

SMILES	MIC [µg/mL]
CS(=O)(=O)O.NCC1CN(c2nc3c(cc2F)c(=O)c(C(=O)O)cn3C2CC2)C/C1=N\OCc1ccc(OCc2ccccc2)cc1 (racemic)	32

tested on: Pseudomonas aeruginosa; experiment: Antimicrobial activity against extended spectrum beta-lactamases-producing Pseudomonas aeruginosa 10-20 after 18-24 hrs by two-fold serial dilution method; format: functional; method in brief: as §1

SMILES	MIC [µg/mL]
CS(=O)(=O)O.NCC1CN(c2nc3c(cc2F)c(=O)c(C(=O)O)cn3C2CC2)C/C1=N\OCc1ccc(OCc2ccccc2)cc1 (racemic)	16

tested on: Pseudomonas aeruginosa; experiment: Antimicrobial activity against extended spectrum beta-lactamases-producing Pseudomonas aeruginosa 10-9 after 18-24 hrs by two-fold serial dilution method; format: functional; method in brief: as §1

SMILES	MIC [µg/mL]
CS(=O)(=O)O.NCC1CN(c2nc3c(cc2F)c(=O)c(C(=O)O)cn3C2CC2)C/C1=N\OCc1ccc(OCc2ccccc2)cc1 (racemic)	2

tested on: Enterococcus faecium; experiment: Antimicrobial activity against Enterococcus faecium 10-9 after 18-24 hrs by two-fold serial dilution method; format: functional; method in brief: as §1

SMILES	MIC [µg/mL]
CS(=O)(=O)O.NCC1CN(c2nc3c(cc2F)c(=O)c(C(=O)O)cn3C2CC2)C/C1=N\OCc1ccc(OCc2ccccc2)cc1 (racemic)	32

tested on: Enterococcus faecalis; experiment: Antimicrobial activity against Enterococcus faecalis 10-5 after 18-24 hrs by two-fold serial dilution method; format: functional; method in brief: as §1

SMILES	MIC [µg/mL]
CS(=O)(=O)O.NCC1CN(c2nc3c(cc2F)c(=O)c(C(=O)O)cn3C2CC2)C/C1=N\OCc1ccc(OCc2ccccc2)cc1 (racemic)	8

tested on: Klebsiella pneumoniae; experiment: Antimicrobial activity against Klebsiella pneumoniae 10-4 after 18-24 hrs by two-fold serial dilution method; format: functional; method in brief: as §1

SMILES	MIC [µg/mL]
CS(=O)(=O)O.NCC1CN(c2nc3c(cc2F)c(=O)c(C(=O)O)cn3C2CC2)C/C1=N\OCc1ccc(OCc2ccccc2)cc1 (racemic)	> 128

tested on: Klebsiella pneumoniae; experiment: Antimicrobial activity against extended spectrum beta-lactamases-producing Klebsiella pneumoniae 10-2 after 18-24 hrs by two-fold serial dilution method; format: functional; method in brief: as §1

SMILES	MIC [µg/mL]
CS(=O)(=O)O.NCC1CN(c2nc3c(cc2F)c(=O)c(C(=O)O)cn3C2CC2)C/C1=N\OCc1ccc(OCc2ccccc2)cc1 (racemic)	> 128

tested on: Streptococcus pneumoniae; experiment: Antimicrobial activity against extended spectrum beta-lactamases-producing Streptococcus pneumoniae 10-1 after 18-24 hrs by two-fold serial dilution method; format: functional; method in brief: as §1

SMILES	MIC [µg/mL]
CS(=O)(=O)O.NCC1CN(c2nc3c(cc2F)c(=O)c(C(=O)O)cn3C2CC2)C/C1=N\OCc1ccc(OCc2ccccc2)cc1 (racemic)	2

tested on: Escherichia coli; experiment: Antimicrobial activity against extended spectrum beta-lactamases-producing Escherichia coli 10-2 after 18-24 hrs by two-fold serial dilution method; format: functional; method in brief: as §1

SMILES	MIC [µg/mL]
CS(=O)(=O)O.NCC1CN(c2nc3c(cc2F)c(=O)c(C(=O)O)cn3C2CC2)C/C1=N\OCc1ccc(OCc2ccccc2)cc1 (racemic)	> 128

tested on: Staphylococcus epidermidis; experiment: Antimicrobial activity against extended spectrum beta-lactamases-producing methicillin-sensitive Staphylococcus epidermidis 10-15 after 18-24 hrs by two-fold serial dilution method; format: functional; method in brief: as §1

SMILES	MIC [µg/mL]
CS(=O)(=O)O.NCC1CN(c2nc3c(cc2F)c(=O)c(C(=O)O)cn3C2CC2)C/C1=N\OCc1ccc(OCc2ccccc2)cc1 (racemic)	4

tested on: Staphylococcus aureus; experiment: Antimicrobial activity against extended spectrum beta-lactamases-producing methicillin-resistant Staphylococcus aureus 10-15 after 18-24 hrs by two-fold serial dilution method; format: functional; method in brief: as §2

SMILES	MIC [µg/mL]
CS(=O)(=O)O.NCC1CN(c2nc3c(cc2F)c(=O)c(C(=O)O)cn3C2CC2)C/C1=N\OCc1ccc(OCc2ccccc2)cc1 (racemic)	8

tested on: Klebsiella pneumoniae; experiment: Antimicrobial activity against extended spectrum beta-lactamases-producing Klebsiella pneumoniae 10-3 after 18-24 hrs by two-fold serial dilution method; format: functional; method in brief: as §1

SMILES	MIC [µg/mL]
CS(=O)(=O)O.NCC1CN(c2nc3c(cc2F)c(=O)c(C(=O)O)cn3C2CC2)C/C1=N\OCc1ccc(OCc2ccccc2)cc1 (racemic)	8

tested on: Escherichia coli; experiment: Antimicrobial activity against Escherichia coli 10-3 after 18-24 hrs by two-fold serial dilution method; format: functional; method in brief: as §1

SMILES	MIC [µg/mL]
CS(=O)(=O)O.NCC1CN(c2nc3c(cc2F)c(=O)c(C(=O)O)cn3C2CC2)C/C1=N\OCc1ccc(OCc2ccccc2)cc1 (racemic)	0.125

tested on: Pseudomonas aeruginosa; experiment: Antimicrobial activity against extended spectrum beta-lactamases-producing Pseudomonas aeruginosa 10-18 after 18-24 hrs by two-fold serial dilution method; format: functional; method in brief: as §1

SMILES	MIC [µg/mL]
CS(=O)(=O)O.NCC1CN(c2nc3c(cc2F)c(=O)c(C(=O)O)cn3C2CC2)C/C1=N\OCc1ccc(OCc2ccccc2)cc1 (racemic)	2

tested on: Escherichia coli; experiment: Antimicrobial activity against Escherichia coli 10-2 after 18-24 hrs by two-fold serial dilution method; format: functional; method in brief: as §1

SMILES	MIC [µg/mL]
CS(=O)(=O)O.NCC1CN(c2nc3c(cc2F)c(=O)c(C(=O)O)cn3C2CC2)C/C1=N\OCc1ccc(OCc2ccccc2)cc1 (racemic)	0.25

tested on: Staphylococcus aureus; experiment: Antimicrobial activity against extended spectrum beta-lactamases-producing methicillin-resistant Staphylococcus aureus 10-11 after 18-24 hrs by two-fold serial dilution method; format: functional; method in brief: as §2

SMILES	MIC [µg/mL]
CS(=O)(=O)O.NCC1CN(c2nc3c(cc2F)c(=O)c(C(=O)O)cn3C2CC2)C/C1=N\OCc1ccc(OCc2ccccc2)cc1 (racemic)	4

tested on: Staphylococcus epidermidis; experiment: Antimicrobial activity against extended spectrum beta-lactamases-producing methicillin-sensitive Staphylococcus epidermidis 10-13 after 18-24 hrs by two-fold serial dilution method; format: functional; method in brief: as §1

SMILES	MIC [µg/mL]
CS(=O)(=O)O.NCC1CN(c2nc3c(cc2F)c(=O)c(C(=O)O)cn3C2CC2)C/C1=N\OCc1ccc(OCc2ccccc2)cc1 (racemic)	16

— ChEMBL document CHEMBL2062435, “Synthesis and in vitro antibacterial activity of gemifloxacin derivatives containing a substituted benzyloxime moiety” (2012)
